Assay results from PMC4543588 (European journal of medicinal chemistry, 2015).
Ends that are not written are not given here.

Experiments:
human NMU2 = human NMU2 (Homo sapiens, UniProt Q9GZQ4); assay: cellular calcium signaling assay, HEK293 cells expressing recombinant human NMU2; format: cell-based
Method in brief: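 HEK293 cells stably expressing human NMU2 were grown to ~90% confluence on poly-D-lysine, loaded 45 min at 37 °C with 2 μM fluo-4-AM in Krebs'-HEPES-BSA (pH 7.4), then equilibrated 5 min. After ligand addition, fluorescence (ex 485/em 520 nm) was read at 0.5 s intervals. Maximal [Ca2+]i change was fitted by four-parameter logistic for EC50. Emax given as % hNmU Emax; mean ± SEM, n≥4.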

human NMU1 = target: T1, human NMU1 (Homo sapiens, UniProt Q9HB89); assay: cellular calcium signaling assay, HEK293 cells expressing recombinant human NMU1; format: cell-based
T1 sequence (Q9HB89 1-426): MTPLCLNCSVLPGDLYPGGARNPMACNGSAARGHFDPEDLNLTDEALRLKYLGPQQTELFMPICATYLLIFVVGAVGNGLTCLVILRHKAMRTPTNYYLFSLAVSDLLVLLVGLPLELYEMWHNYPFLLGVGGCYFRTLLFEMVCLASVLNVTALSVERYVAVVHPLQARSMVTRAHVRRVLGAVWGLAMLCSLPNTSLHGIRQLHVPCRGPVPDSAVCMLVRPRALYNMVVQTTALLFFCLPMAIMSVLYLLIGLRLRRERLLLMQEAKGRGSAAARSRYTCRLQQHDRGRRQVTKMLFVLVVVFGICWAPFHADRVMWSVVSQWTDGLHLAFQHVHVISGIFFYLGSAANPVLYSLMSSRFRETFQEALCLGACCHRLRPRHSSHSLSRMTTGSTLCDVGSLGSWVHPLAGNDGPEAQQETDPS
Method in brief: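 HEK293 cells stably expressing human NMU1, grown to ~90% confluence on poly-D-lysine, loaded 45 min at 37 °C with 2 μM fluo-4-AM in Krebs'-HEPES/0.1% BSA (pH 7.4), then equilibrated 5 min. Ligand added; fluorescence (ex 485/em 520 nm) read every 0.5 s. […] Four-parameter logistic fit gave EC50; Emax as % hNmU; n≥4.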

[1] = body distribution analysis in chronically treated DIO mice; format: in vivo, mouse; details: 2.2 mg/kg every 2 days for 28 days
Method in brief: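 Male DIO C57BL/6 mice were given test compound chronically at 2.2 mg/kg (1603 nmoles/kg) every 2 days for 28 days, then killed. Organs and tissues were harvested, weighed and homogenised in 4 volumes of DMSO/ACN (1:1) with 0.1% TFA, then spun 10 min at 13000 rpm. Supernatants were analysed by triple-quadrupole LC/MS with a methylated analog as internal standard.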

[2] = system: lysophosphatidic acid (LPA); assay: LPA levels in plasma of chronically treated DIO mice; format: in vivo, mouse; details: 1603 nmoles/kg; every 2 or 4 (NM4A) or 7 days (NM4-C16) for 21 days
Method in brief: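 Ad libitum-fed male DIO C57BL/6 mice on a 60% kcal-fat diet (n=8/group) received s.c. vehicle or test compound in a phospholipid-based delivery system, 30 min before dark onset. Dosing was 1603 nmoles/kg every 2 or 4 days (2.2 mg/kg) or every 7 days (2.6 mg/kg) for 21 days. Plasma (100 μL) underwent solid-phase extraction and drying at 30–37 °C, then methanol reconstitution. 18:1, 18:2 and 20:4 LPA were quantified by LC-ESI-MS/MS.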

water solubility = format: physicochemical
[3] = cited from earlier work
[4] = s.c. injection ref 39; cited from earlier work

Chain of human NMU2 (Q9GZQ4 whole entry): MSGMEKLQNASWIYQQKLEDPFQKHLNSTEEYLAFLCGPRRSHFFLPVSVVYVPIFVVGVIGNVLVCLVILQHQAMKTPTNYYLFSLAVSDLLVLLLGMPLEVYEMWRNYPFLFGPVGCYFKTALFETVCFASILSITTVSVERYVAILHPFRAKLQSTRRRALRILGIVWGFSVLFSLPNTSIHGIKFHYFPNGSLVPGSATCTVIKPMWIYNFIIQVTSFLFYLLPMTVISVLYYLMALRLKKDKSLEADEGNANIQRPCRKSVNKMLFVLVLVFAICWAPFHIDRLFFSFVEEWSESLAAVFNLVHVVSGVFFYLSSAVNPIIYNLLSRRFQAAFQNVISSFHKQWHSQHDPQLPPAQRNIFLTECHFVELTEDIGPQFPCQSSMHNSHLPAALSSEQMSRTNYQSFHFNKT

NMU2 Emax at 10 μM as % hNmU Emax (human NMU2) [% hNmU Emax] | NMU1 Emax at 10 μM as % hNmU Emax (human NMU1) [% hNmU Emax] | Molecule | also measured
70.0±6.0 | 30.00±6.0 | X(C-Ahx -FL- Phe -Arg- Oic-R-Asn-Ahx-C) [NM12] | –
60.7±12.1 | 40.6±2.2 | Pal-Aib -FL- Phe -Arg- Pro-R-Asn-Aib [NM6] | –
67.0±16.5 | 22.9±3.8 | Pal-Aib -FL- N^MeF -Arg- Pro-R-N^MeN [NM35] | –
17.9±1.5 | 13.8±2.0 | Pal-Aib -FL- Phe-N^MeR- Pro-R-N^MeN [NM31] | –
– | – | CCCCCCCCCCCCCCCCNC(=O)CNCC(=O)NC(C)(C)C(=O)N[C@@H](Cc1ccccc1)C(=O)N[C@@H](CC(C)C)C(=O)N[C@@H](Cc1ccccc1)C(=O)N[C@@H](CCCNC(=N)N)C(=O)N1CCC[C@H]1C(=O)N[C@@H](CCCNC(=N)N)C(=O)N[C@@H](CC(N)=O)C(N)=O [NM4A, Ida^NHPal-Aib -FL- Phe -Arg- Pro-R-Asn] | body distribution [1]: highest content of NM4A was detected in the plasma; plasma levels of LPA [2]: does not increase plasma levels of LPA; water solubility (water solubility): limited water solubility
19.2±2.0 | 20.6±1.9 | Pal-Aib -FL- α^MeF -Arg- Pro-R-N^MeN [NM33] | –
15.2±3.8 | 19.1±1.2 | Pal-Aib -FL- N^MeF -Arg- Pro-R-N^MeN [NM32] | –
– | – | semaglutide | plasma half-life [3]: 160 h
18.4±3.2 | 19.6±3.2 | Pal-Aib -FL- Phe-N^MeR- Pro-R-N^MeN [NM34] | –
60.6±11.6 | 33.7±0.2 | X(C-Ahx -FL- Phe -Arg- Pro-R-Asn-Ahx-C) [NM11] | –
39.3±8.8 | 60.4±13.8 | X(C-Ahx -FL- Phe -Arg- Tic-R-Asn-Ahx-C) [NM13] | –
28.6±7.9 | 15.9±6.6 | Pal-Aib -FL- α^MeF -Arg- Pro-R-N^MeN [NM36] | –
– | – | NmU: endogenous peptide neuromedin U (FRVDEEFQSPFASQSRGYFLFRPRN-NH2; ends and bridges not checked; UniProt P48645 142-166, looked up) | half-life after subcutaneous (s.c.) injection [4]: less than 5 min
